Experimental data as given in ChEMBL document CHEMBL5150022, “Small Molecule Inhibitors of Lymphocyte Perforin as Focused Immunosuppressants for Infection and Autoimmunity” (J Med Chem, 2022).
pIC50: −log10 of the molar value. “And” between values parts separate entries of the source, which are not always exact repeats. Equal entries are not always repeated.

What was measured:
[1] = target: T1, Perforin-1 (Homo sapiens) (UniProt P14222); experiment: Inhibition of Perforin-1 in human Jurkat cells at 20 uM incubated for 4 hrs relative to control; type: cell-based
T1 sequence (whole entry): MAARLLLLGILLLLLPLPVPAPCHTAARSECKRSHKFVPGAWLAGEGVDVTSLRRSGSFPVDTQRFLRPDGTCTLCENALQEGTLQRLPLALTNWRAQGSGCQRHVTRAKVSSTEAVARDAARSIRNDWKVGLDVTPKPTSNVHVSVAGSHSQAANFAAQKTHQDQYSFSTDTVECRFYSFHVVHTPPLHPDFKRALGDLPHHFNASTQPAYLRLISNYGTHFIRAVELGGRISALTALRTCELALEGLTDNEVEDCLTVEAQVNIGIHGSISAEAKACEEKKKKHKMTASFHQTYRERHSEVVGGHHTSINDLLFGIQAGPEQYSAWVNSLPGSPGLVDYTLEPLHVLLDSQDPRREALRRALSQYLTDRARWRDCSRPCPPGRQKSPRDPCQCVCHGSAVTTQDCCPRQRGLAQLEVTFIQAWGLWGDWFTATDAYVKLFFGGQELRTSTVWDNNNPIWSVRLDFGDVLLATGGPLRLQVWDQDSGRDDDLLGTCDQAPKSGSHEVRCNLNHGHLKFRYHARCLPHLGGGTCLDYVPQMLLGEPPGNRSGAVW

[2] = Inhibition of Perforin-1 in sheep red blood cells incubated for 30 mins; type: cell-based, Ovis aries; conditions: rbc
Method in brief: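 Recombinant mouse perforin-mediated lysis of sheep red blood cells, read as turbidity change by absorbance at 650 nm. Compounds first tested at a single 20 μM point, then at 100, 20, 4, 0.8 and 0.16 μM to give IC₅₀. Hits were rechecked with 0.1% BSA.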

[3] = Antiproliferative activity against human KHYG-1 at 20 uM incubated for 20 mins; type: functional
[4] = Mutagenicity in Salmonella typhimurium TA100 by AMES test; type: toxicity, Salmonella enterica subsp. enterica serovar Typhimurium
[5] = target: T1, Perforin-1 (Homo sapiens); experiment: Inhibition of Perforin-1 in human KHYG-1 cells assessed as unbound concentration; type: cell-based
Method in brief: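 KHYG1 NK cell killing of ⁵¹Cr-labelled K562 targets; IC₉₀ determined. Compound binding to proteins in the assay medium was measured and used to estimate the unbound IC₉₀.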

[6] = Toxicity in C57BL/6 mouse assessed as animal survival at 100 mg/kg, po measured for 2 days; type: organism-based; conditions: in vivo, time 2 day, read-out: Activity
[7] = Plasma protein binding in mouse; type: ADME, cell-free; conditions: read-out: PPB (converted)
[8] = Toxicity in C57BL/6 mouse assessed as effect on aspartate transaminase level at 100 mg/kg, po measured for 2 days; type: organism-based; conditions: in vivo, 48 h, time 2 day
[9] = Elimination half life in mouse plasma at 10 to 160 mg/kg, po measured for 24 hrs; type: ADME, organism-based; conditions: dose 10-160 mg/kg, read-out: beta t1/2 (converted)
[10] = Reversal of Perforin-1 dependent NK-cell mediated graft rejection in human KHYG-1 cells assessed as reduction in perforin-1 activity at 90 mg/kg for 24 days relative to control; type: functional; set-up: scale not given: the % may be the effect or the level left; conditions: time 24 day
[11] = Cytotoxicity against human Natural killer cells assessed as reduction in cell viability at 20 uM
[12] = Cytotoxicity against human Natural killer cells at 20 uM; conditions: natural killer cell
[13] = target: T1, Perforin-1 (Homo sapiens); experiment: Inhibition of Perforin-1 in human Natural killer cells at 20 uM incubated after 24 hrs relative to control; type: cell-based; conditions: Natural killer cell, time 4.0 hrs, in the assay text read “after 4 hrs” for “after 24 hrs”
Method in brief: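 Human KHYG1 NK cells plus medium coincubated with inhibitor at 20 μM final, or 5 μM in one case. ⁵¹Cr-labelled K562 leukaemia targets added; lysis measured by ⁵¹Cr release after 4 h. Effector NK cell viability measured 24 h later.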

[14] = Stability in mouse plasma incubated for 24 hrs by HPLC analysis; type: ADME, cell-free; conditions: read-out: Stability
Method in brief: (§1)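 Compound incubated in human or mouse plasma at 37 °C for 24 h; parent remaining quantified by HPLC.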

[15] = Stability in human plasma incubated for 24 hrs by HPLC analysis; type: ADME, cell-free; conditions: read-out: Stability; method in brief: as §1
Brain [16] = experiment: Anti-neuroinflammation in LPS-induced mouse brain assessed as reduction in caspase-3/7 production at 250 microg/kg administered for 3 days; type: functional; set-up: scale not given: the % may be the effect or the level left; conditions: dose 250 µg/kg; time 3 day
Brain [17] = experiment: Anti-neuroinflammation in LPS-induced mouse brain assessed as reduction in prostaglandin E2 production at 250 microg/kg administered for 3 days; type: functional; set-up: scale not given: the % may be the effect or the level left; conditions: dose 250 µg/kg; time 3 day
Acetylcholinesterase = Acetylcholinesterase (Homo sapiens, UniProt P22303); experiment: Inhibition of AChE (unknown origin)
Sequence of Acetylcholinesterase (P22303 whole entry): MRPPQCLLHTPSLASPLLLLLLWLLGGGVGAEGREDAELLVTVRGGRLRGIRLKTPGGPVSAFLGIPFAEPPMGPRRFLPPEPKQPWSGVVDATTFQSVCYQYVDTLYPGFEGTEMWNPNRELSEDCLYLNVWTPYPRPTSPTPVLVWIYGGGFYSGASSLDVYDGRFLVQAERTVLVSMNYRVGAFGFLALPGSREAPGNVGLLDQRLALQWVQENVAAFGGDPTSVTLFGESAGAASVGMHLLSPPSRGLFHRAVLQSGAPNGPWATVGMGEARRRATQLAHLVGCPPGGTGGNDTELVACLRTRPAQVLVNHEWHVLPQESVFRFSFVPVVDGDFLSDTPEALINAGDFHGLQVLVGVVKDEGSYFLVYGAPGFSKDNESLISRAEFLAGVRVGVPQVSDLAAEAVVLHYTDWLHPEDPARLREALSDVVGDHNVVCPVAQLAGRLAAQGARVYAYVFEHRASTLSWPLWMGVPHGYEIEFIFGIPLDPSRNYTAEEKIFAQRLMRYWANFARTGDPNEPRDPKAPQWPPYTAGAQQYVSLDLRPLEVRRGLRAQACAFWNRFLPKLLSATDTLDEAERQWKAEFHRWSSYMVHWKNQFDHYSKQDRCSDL

[18] = target: Beta-secretase 1 (Homo sapiens) (UniProt P56817); experiment: Inhibition of BACE1 (unknown origin) at 1 uM relative to control
Sequence of Beta-secretase 1 (Homo sapiens) (P56817 whole entry): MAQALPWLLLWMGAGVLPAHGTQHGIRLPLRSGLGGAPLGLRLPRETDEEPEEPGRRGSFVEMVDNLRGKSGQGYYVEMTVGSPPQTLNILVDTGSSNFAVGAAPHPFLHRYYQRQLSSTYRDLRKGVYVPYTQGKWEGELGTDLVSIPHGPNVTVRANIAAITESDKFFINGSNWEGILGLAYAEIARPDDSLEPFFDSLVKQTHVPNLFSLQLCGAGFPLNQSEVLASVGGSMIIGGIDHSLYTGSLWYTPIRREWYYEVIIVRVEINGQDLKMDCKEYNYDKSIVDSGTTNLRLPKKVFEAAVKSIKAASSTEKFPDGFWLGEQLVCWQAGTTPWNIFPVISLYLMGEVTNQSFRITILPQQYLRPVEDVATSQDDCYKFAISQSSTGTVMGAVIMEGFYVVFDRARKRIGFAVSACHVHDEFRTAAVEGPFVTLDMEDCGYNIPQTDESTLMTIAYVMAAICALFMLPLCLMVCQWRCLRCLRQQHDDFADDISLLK

[19] = target: T2, Perforin-1 (Mus musculus) (UniProt P10820); experiment: Inhibition of mouse Perforin-1 in Natural killer cell at 20 uM relative to control
T2 sequence (whole entry): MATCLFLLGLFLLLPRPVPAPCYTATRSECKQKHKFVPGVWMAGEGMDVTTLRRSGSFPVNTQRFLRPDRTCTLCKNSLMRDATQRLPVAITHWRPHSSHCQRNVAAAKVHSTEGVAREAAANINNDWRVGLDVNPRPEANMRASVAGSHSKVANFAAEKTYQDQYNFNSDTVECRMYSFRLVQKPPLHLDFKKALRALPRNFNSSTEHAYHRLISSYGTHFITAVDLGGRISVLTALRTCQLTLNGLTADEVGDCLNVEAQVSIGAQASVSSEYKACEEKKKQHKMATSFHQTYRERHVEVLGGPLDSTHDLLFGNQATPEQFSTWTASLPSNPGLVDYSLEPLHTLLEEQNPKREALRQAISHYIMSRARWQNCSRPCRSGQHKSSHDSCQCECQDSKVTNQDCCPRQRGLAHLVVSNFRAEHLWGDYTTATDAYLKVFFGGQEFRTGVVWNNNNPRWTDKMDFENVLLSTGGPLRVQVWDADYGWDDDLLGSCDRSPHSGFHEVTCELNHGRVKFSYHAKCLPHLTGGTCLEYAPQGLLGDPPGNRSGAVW

O=C1NC(=S)N/C1=C/c1ccc(-c2ccc3c(c2)COC3=O)o1
inhibition [1]: 99%
pIC50 [2]: 5.14

CNC(=O)c1ccc(-c2c(C#N)c(N)n3c(nc4ccccc43)c2C#N)cc1
inhibition [1]: 91%
Activity [3]: 84%
pIC50 [2]: 5.98

Cc1cc2c(c(=S)[nH]1)C(=O)O/C2=C\c1ccc(C)o1
inhibition [1]: 100%
pIC50 [4]: 5.47
pIC50 [2]: 5.01

CN1Cc2cc(-c3ccc(-c4cncc(NS(=O)(=O)c5ccccc5[N+](=O)[O-])c4)s3)ccc2C1=O
IC90 [5]: 0.77 µM
survival at 48 h [6]: 100%
fraction unbound [7]: 0.002
Activity [8]: 60%
half-life [9]: 2.4 h

COc1ncc(-c2ccc(-c3cnc4c(c3)CN(C)C4=O)s2)cc1NS(=O)(=O)c1ccc(F)cc1F
Activity [10]: 66%

NC(=O)c1ccc(-c2ccc(-c3ccc4c(c3)COC4=O)s2)cn1
Activity [11]: 82%
Activity [12]: 80%

NC(=O)c1ccc(-c2ccc(-c3ccc4c(c3)COC4=O)s2)cc1
Activity [11]: 90%
inhibition [1]: 52%
Activity [3]: 70%
pIC50 [2]: 4.88
inhibition [13]: 63%
remaining at 24 h [14]: 75%
Activity [12]: 38% and 63%
remaining at 24 h [15]: 46%

O=C1OCc2cc(-c3ccc(-c4ccc(CO)cc4)s3)ccc21
Activity (Brain [16]): 63%
Activity (Brain [17]): 55%
pIC50 (Acetylcholinesterase): 5.10
inhibition [18]: 72%

O=C1NC(=S)N/C1=C/c1ccc(-c2ccc3c(c2)CCNC3=O)s1
inhibition [1]: 98%
inhibition [19]: 60%
pIC50 [2]: 4.83

Cc1cc2c(c(=S)[nH]1)C(=O)O/C2=C\c1cc2ccccc2s1
inhibition [1]: 63%
Activity [3]: 89%
pIC50 [2]: 6.01
